Measurements reported in the RNAGym collection of RNA variant scans (doi:10.1126/science.aae0568).
Fewer inactive variants are shown than the library holds.

B1: tRNA (parent)
chain: GUUCCGUUGGCGUAAUGGUAACGCGUCUCCCUCCUAAGGAGAAGACUGCGGGUUCGAGUCCCGUACGGAACG

Variants of: B1
Test: yeast fitness relative to wild type (ratio to wild type); higher = fitter; tRNA-Arg(CCU), competitive growth, 37 C, YPD
Method in brief: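 Variants of the tRNA-Arg(CCU) gene, chemically synthesised with a 3% per-site mutation rate at 69 sites, were placed at the native genomic locus in Saccharomyces cerevisiae. The pooled strains were competed in YPD at 37°C for 24 hours in six parallel replicates. Gene amplicons from the start population and from each end population were read by 100-nucleotide paired-end sequencing. Darwinian fitness relative to wild type came from changes in genotype frequencies; genotypes needed ≥ 100 starting reads, and estimates < 0.5 were set to 0.5.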

Row | Variant | yeast fitness
1 | C31A C33U G41C G67C | ≤ 0.5
2 | C30U C31U G41C | 0.526
3 | C31A C33G A36U C66U | ≤ 0.5
4 | C31G A43U | 0.984
5 | C31A A65C G67U | ≤ 0.5
6 | C31A C33U C49U | ≤ 0.5
7 | C30U G38A C61U | 0.692
8 | C31G C33G G39C | 0.508
9 | C31G C46G C61G A69U | ≤ 0.5
10 | C30U C33A G56C A70C | ≤ 0.5
11 | C31G A37C A57U | ≤ 0.5
12 | C31G A45U C62U | 0.876
13 | C30U U35C G51U C61U | ≤ 0.5
14 | C30U U54A G68U | ≤ 0.5
15 | C31G C34U A40C G63C | ≤ 0.5
16 | C30U C31G A43C G51A | 0.565
17 | C31A C61G G67C A70G | ≤ 0.5
18 | C31G C34U C46U G56A C62U | ≤ 0.5
19 | C31G C34U C46U G56A | ≤ 0.5
20 | C30U U54C A57C | ≤ 0.5
21 | C31G C34U C55U G63A | ≤ 0.5
22 | C31G C34U A42U | 0.612
23 | C31A C34A | 0.603
24 | C30U C49U | 0.862

Row | Variant | yeast fitness
25 | C30U C49A G52A C61G A70U | ≤ 0.5
26 | C30U C33A G50C C55G | ≤ 0.5
27 | C31A A37C C46U | ≤ 0.5
28 | C31G A37U C55G A57C | 0.541
29 | C30U G38A | 1
30 | C30U G38U | 0.824
31 | C30U G38C | 0.66
32 | C30U G39C U64C | 0.528
33 | C31G A40G C46A C55G | 0.578
34 | C31A A45G G52A C55A | ≤ 0.5
35 | C30U U47A G67C G68A | ≤ 0.5
36 | C31G A65U | 0.799
37 | C31G A36U G41A A45C | ≤ 0.5
38 | C30U C49U A70C | 0.543
39 | C31A A37G C49U C55U A57G | ≤ 0.5
40 | C30U G44A C60G | ≤ 0.5
41 | C31G A65C C66U | ≤ 0.5
42 | C31G A43G G51A | 0.593
43 | C30U U54A C66U A70C | ≤ 0.5
44 | C31A U47C | 0.767
45 | C31A G39A | 0.777
46 | C31A C34G A42G A45U | ≤ 0.5
47 | C31G C33A | 0.678
48 | C31A G67A | 0.754

Row | Variant | yeast fitness
49 | C30U C46U C60A | ≤ 0.5
50 | C31A C62G G63A C66G A69G | ≤ 0.5
51 | C31G A70G | 0.914
52 | C30U G39A | 0.897
53 | C31A C61G | 0.812
54 | C31A C61A | ≤ 0.5
55 | C31A C61U | 0.845
56 | C31G C46G | 1.04
57 | C30U C46A U54A A57G | 0.52
58 | C30U U47A U59A C60U C62G C66U | ≤ 0.5
59 | C31G A36C C49U U54G A65U | ≤ 0.5
60 | C31G A43U C46G | 0.586
61 | C30U U35C A45U A57C | 0.534
62 | C31G C34U G38A | 0.53
63 | C31G C33U A42C C66G | ≤ 0.5
64 | C30U U32C U54A | ≤ 0.5
65 | C31A A40C U47A U64A | ≤ 0.5
66 | C30U C34U A37U U59C C66U | 0.565
67 | C31G C33U A37C A70U | ≤ 0.5
68 | C31G A37U A42U | 0.56
69 | C31A A42C C46G | 0.959
70 | C31A A65U C66A | ≤ 0.5
71 | C30U C46A G63A | 0.825
72 | C31A C55U | 0.863

Row | Variant | yeast fitness
73 | C31A C55A | 0.666
74 | C31A A43G G50A A57U | 0.768
75 | C31G C33A C66A | 0.734
76 | C30U U35A A37G G38C U47A | ≤ 0.5
77 | C31G C34U A57U | 0.561
78 | C31A A42C | 0.963
79 | C31G A45C C60A G63A | ≤ 0.5
80 | C31G A43C A70U | 0.637
81 | C31A G56A | 0.805
82 | C30U G63A | 0.729
83 | C30U G63C | 0.757
84 | C31A C62U | 0.944
85 | C31A C62G | 0.651
86 | C31A A40U U53G G56C C62G | ≤ 0.5
87 | C31G C34U A40C C66A | ≤ 0.5
88 | C31G C46A G63C A65U | 0.509
89 | C30U G51C G67A | ≤ 0.5
90 | C30U U47A G67C | 0.567
91 | C31A G50C A70G | ≤ 0.5
92 | C30U C31G U53C | ≤ 0.5
93 | C31A U59C | 0.767
94 | C30U C49G U54A | ≤ 0.5
95 | C31G A42U | 0.983
96 | C31G A40U A45C | 0.533

Row | Variant | yeast fitness
97 | C30U C31U | 1.02
98 | C30U C33U A57G C60A | ≤ 0.5
99 | C31A U32C | 0.766
100 | C31G A37G C62U G63C | 0.54
101 | C30U U64C | 0.902
102 | C30U C33A A43G | ≤ 0.5
103 | C30U G38C G58A C61A | ≤ 0.5
104 | C31A C34G A45U | 0.591
105 | C30U U32A U54A | 0.536
106 | C31G A45G C60G | ≤ 0.5
107 | C30U G44A A65U | ≤ 0.5
108 | C31G A42G C49G | ≤ 0.5
109 | C30U G38A G52A | 0.621
110 | C30U C46A C62U | 0.852
111 | C30U C34G U59C | ≤ 0.5
112 | C30U C31G U35A | 0.62
113 | C30U C31A U54G | 0.549
114 | C31A G48A | 0.764
115 | C31A G48C | 0.661
116 | C31G A43U U47A | 0.605
117 | C30U G38A C60G | 0.537
118 | C30U G68A | 0.744
119 | C30U G68U | 0.923
120 | C31G C33A G48C | ≤ 0.5

Row | Variant | yeast fitness
121 | C31G A43G C49U G68A A69C | ≤ 0.5
122 | C30U G38A A69U | 0.781
123 | C30U U32A A36U A37U C62U G63A | ≤ 0.5
124 | C31G C55G U64C | ≤ 0.5
125 | C30U C62U | 0.868
126 | C30U U32A A36U A37U C61A | ≤ 0.5
127 | C30U G48C | 0.872
128 | C30U C66G | 0.617
129 | C30U C66A | 0.765
130 | C30U G39C U53A | ≤ 0.5
131 | C30U U32G A36G A37U U47A | 0.559
132 | C31A G50A | 0.791
133 | C31A G44C A65G | 0.553
134 | C31A C33G A36U U54C | ≤ 0.5
135 | C30U C31A G41A | ≤ 0.5
136 | C31A C61G G68C | ≤ 0.5
137 | C31A A69C | 0.949
138 | C31A A69U | 0.856
139 | C31G A57G | 0.771
140 | C31G A57U | 0.726
141 | C31G A57C | 0.617
142 | C31G A65U A70G | 0.589
143 | C30U G41C A69U | ≤ 0.5
144 | C30U G50C C66U | 0.526

Row | Variant | yeast fitness
145 | C30U C33A G41C A42U | ≤ 0.5
146 | C30U G50C A70G | ≤ 0.5
147 | C31G A42U C66U | 0.767
148 | C30U G41C | 0.651
149 | C30U G41A | 0.842
150 | C31A A36C G44A A57U C66A | ≤ 0.5
151 | C31A A40C C46U C55U G63A | ≤ 0.5
152 | C30U U35A | 0.63
153 | C30U G38C C55A G67A | ≤ 0.5
154 | C31G A37U G56C | ≤ 0.5
155 | C30U C62U G68C | 0.598
156 | C30U C31A A40U C49A | 0.682
157 | C31G C34U C55U G58A C61U | 0.586
158 | C31A A43G G68A | 0.657
159 | C30U C33A A36U A43U U54C G56A | 0.54
160 | C31A A65C | 0.89
161 | C31A A65G | 0.732
162 | C30U C34U G44C | ≤ 0.5
163 | C30U C55U C66U | 0.531
164 | C30U C55G | 0.553
165 | C30U C55U | 0.687
166 | C31A C33G A42C G48A U54A C66A | ≤ 0.5
167 | C31A A43G | 0.897
